Data reported in paper PMC9906001 (Pulmonary Circulation, 2023).
Values joined by “and” are separate entries in the source; they are usually repeats but may differ in a detail not shown here. Equal entries are not always repeated. Where two headings read alike, the source gives them in different places.

Columns and labels:
[1] = system: Japanese patients with pulmonary arterial hypertension; settings: baseline to week 16, study of selexipag in Japan; cited from earlier work
[2] = system: Japanese patients with pulmonary arterial hypertension; settings: lowest value among 5, 15, or 30 min after inhalation at Week 12, IBUKI study; cited from earlier work
[3] = system: Japanese patients with pulmonary arterial hypertension; assay: 6-minute walking distance and Borg Dyspnea Score; format: in vivo, human
Outline: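 Single-arm, open-label study: test compound nebulised at 6 µg/breath from a 0.6 mg/mL solution, started at 3 breaths (18 µg)/session four times daily. Peak 6MWD taken 10–60 min after inhalation, trough 6MWD at least 4 h post-inhalation. Borg score was a secondary endpoint. Change from baseline; significance taken as a two-sided 95% CI excluding 0.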

[4] = Plasma pharmacokinetics in Japanese healthy adults, single inhalation; format: in vivo, human; settings: 18 and 36 μg inhaled
[5] = 54 μg inhaled, non-Japanese PAH patients; cited from earlier work
[6] = system: Japanese patients with pulmonary arterial hypertension; assay: Hemodynamic measurements by right heart catheterization; format: in vivo, human
Outline: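 RHC at baseline and Week 12, pre-inhalation and 15 and 30 min after inhaling test compound (6 µg/breath, starting 3 breaths four times daily). CO by thermodilution or indirect Fick per site, with the same method per patient. PVR = (mPAP−PAWP)/CO; PVRI = (mPAP−PAWP)/cardiac index (CO/BSA). Lower of 15/30-min PVRI taken as Week-12 "best". Significance: 95% CI of mean change excluding 0.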

[7] = system: Japanese patients with pulmonary arterial hypertension; assay: Safety: adverse events and safety parameters over 52 weeks; format: in vivo, human
Outline: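 Over the 52 weeks of nebulised test compound (6 µg/breath, starting 3 breaths four times daily), AEs were coded by MedDRA v24.0 preferred term. Monitoring covered clinical laboratory tests, blood pressure, pulse, SpO2, ECG, chest X-ray, pulmonary function, arterial blood gas and body weight. Safety set: patients who received at least one dose.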

[8] = system: Japanese patients with pulmonary arterial hypertension; assay: WHO functional class; format: in vivo, human
Outline: (§1)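 Multicentre, non-randomised, single-arm study: 12-week main period plus 40-week extension. Nebulised test compound given as 0.6 mg/mL at 6 µg/breath, starting 3 breaths (18 µg)/session four times daily. Patients 18–75 y with PAH; stable background ERA/PDE5 inhibitor/sGC stimulator allowed; no other prostacyclin-pathway drugs. Secondary endpoints reported as change from baseline.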

[9] = system: Japanese patients with pulmonary arterial hypertension; assay: NT-proBNP levels; format: in vivo, human
Outline: as §1

[10] = system: Japanese patients with pulmonary arterial hypertension; assay: Quality of life, Minnesota Living with Heart Failure questionnaire; format: in vivo, human
Outline: as §1

[11] = Plasma pharmacokinetics in Japanese PAH patients; format: in vivo, human
[12] = system: Japanese patients with pulmonary arterial hypertension; assay: Time to clinical worsening; format: in vivo, human
Outline: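 Clinical worsening was defined as death, transplantation, hospitalisation for worsening PAH, or start of additional PAH-specific therapy. Followed during the 12-week main and 40-week long-term periods of open-label nebulised test compound (6 µg/breath, starting 3 breaths/session four times daily), in addition to background ERA and/or PDE5 inhibitor/sGC stimulator.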

[13] = Week 12, 15 min post-inhalation, n = 17
[14] = Week 12, 30 min post-inhalation, n = 17
[15] = Week 12, post-inhalation best, n = 17
[16] = Week 12, pre-inhalation (trough treprostinil level), n = 17
[17] = Week 12, pre-inhalation, n = 17
[18] = over 52 weeks, n = 17, listed as treprostinil
[19] = human, plasma, inhaled or intranasal, 54 ug

## CC(C)N(CCCCOCC(=O)NS(C)(=O)=O)c1cnc(-c2ccccc2)c(-c2ccccc2)n1 [selexipag]
[1]
  Change from baseline in mPAP: −3.1 mmHg

## CC#CCC(C)[C@H](O)/C=C/[C@@H]1[C@H]2C/C(=C/CCCC(=O)O)C[C@H]2C[C@H]1O (stereo partly drawn) [iloprost]
[2]
  Best change from baseline in mPAP: −6.75 mmHg

## CCCCC[C@H](O)CC[C@@H]1[C@H]2Cc3cccc(OCC(=O)O)c3C[C@H]2C[C@H]1O [inhaled treprostinil, Treprostinil]
[3]; Week 12
  Mean change from baseline in trough 6MWD: +17.8 ± 35.5 m
[3]; Weeks 6, 12, and 52
  Change from baseline in Borg Dyspnea Score: No significant changes
[4]
  Mean C max, Japanese vs non-Japanese healthy adults: 1.2 fold
[5]
  Geometric mean C max: 1.02 ng/mL
[6]; 13 patients receiving a combination of an ERA and a PDE5 inhibitor/sGC stimulator
  Best change from baseline in PVRI at Week 12: −36.7 ± 25.0%
[6]; [13]
  CO: 4.9 ± 1.6 L/min
  Cardiac index: 3.0 ± 0.9 L/min/m^2
  PAWP: 9.4 ± 4.2 mmHg
  PVR: 4.5 ± 1.8 Wood units
  PVRI: 7.4 ± 2.8 Wood units·m^2
  SVR: 17.8 ± 6.5 Wood units
  SVRI: 28.8 ± 9.5 Wood units·m^2
  SvO2: 71.3 ± 5.6%
  mPAP: 30.5 ± 10.1 mmHg
  mRAP: 4.5 ± 3.1 mmHg
[6]; [14]
  CO: 5.0 ± 1.5 L/min
  Cardiac index: 3.0 ± 0.9 L/min/m^2
  PAWP: 8.9 ± 3.9 mmHg
  PVR: 4.4 ± 2.0 Wood units
  PVRI: 7.3 ± 3.1 Wood units·m^2
  SVR: 17.7 ± 6.2 Wood units
  SVRI: 28.7 ± 9.2 Wood units·m^2
  SvO2: 70.0 ± 5.8%
  mPAP: 30.1 ± 10.3 mmHg
  mRAP: 4.8 ± 3.3 mmHg
[6]; [15]
  CO: 5.1 ± 1.7 L/min
  Cardiac index: 3.1 ± 0.9 L/min/m^2
  PAWP: 8.5 ± 4.0 mmHg
  PVR: 4.2 ± 1.9 Wood units
  PVRI: 6.9 ± 2.9 Wood units·m^2
  SVR: 17.5 ± 6.4 Wood units
  SVRI: 28.4 ± 9.4 Wood units·m^2
  SvO2: 71.5 ± 5.5%
  mPAP: 29.8 ± 9.9 mmHg
  mRAP: 4.4 ± 3.0 mmHg
[6]; [16]
  Change from baseline in PVR: −19.6 ± 26.8%
  Change from baseline in PVRI: −19.2 ± 26.8%
  Change from baseline in mPAP: −4.0 ± 6.1 mmHg
[6]; [17]
  CO: 4.6 ± 1.3 L/min
  Cardiac index: 2.8 ± 0.8 L/min/m^2
  PAWP: 8.8 ± 4.1 mmHg
  PVR: 5.7 ± 2.2 Wood units
  PVRI: 9.3 ± 3.1 Wood units·m^2
  SVR: 19.5 ± 6.2 Wood units
  SVRI: 31.7 ± 8.7 Wood units·m^2
  SvO2: 71.2 ± 5.3%
  mPAP: 34.1 ± 9.8 mmHg
  mRAP: 5.0 ± 3.5 mmHg
[6]; one patient who was treatment-naïve
  Best change from baseline in PVRI at Week 12: −54.7%
[6]; post-inhalation best, n = 17
  % Change from baseline to Week 12 in CO: 18.3 ± 20.0 (8.0 to 28.6) %
  % Change from baseline to Week 12 in PAWP: 24.2 ± 60.9 (−7.1 to 55.5) %
  % Change from baseline to Week 12 in PVR: −39.7 ± 25.6 (−52.9 to −26.5) %
  % Change from baseline to Week 12 in PVRI (primary endpoint): −39.4 ± 25.5 (−52.6 to −26.3) %
  % Change from baseline to Week 12 in SVR: −15.3 ± 24.0 (−27.7 to −3.0) %
  % Change from baseline to Week 12 in SVRI: −14.8 ± 24.4 (−27.4 to −2.3) %
  % Change from baseline to Week 12 in SvO2: 2.7 ± 5.8 (−0.3 to 5.7) %
  % Change from baseline to Week 12 in cardiac index: 17.8 ± 20.3 (7.3 to 28.2) %
  % Change from baseline to Week 12 in mPAP: −21.7 ± 19.7 (−31.9 to −11.6) %
  % Change from baseline to Week 12 in mRAP: −0.3 ± 57.0 (−31.9 to 31.2) %
  Change from baseline to Week 12 in PVR: −2.9 ± 2.0 (−4.0 to −1.9) Wood units
  Change from baseline to Week 12 in PVRI: −4.7 ± 3.0 (−6.2 to −3.1) Wood units·m^2
  Change from baseline to Week 12 in SVR: −3.3 ± 4.4 (−5.6 to −1.1) Wood units
  Change from baseline to Week 12 in SVRI: −5.3 ± 7.3 (−9.1 to −1.5) Wood units·m^2
  Change from baseline to Week 12 in mPAP: −8.3 ± 6.8 (−11.8 to −4.8) mmHg
[6]; three patients receiving an ERA
  Best change from baseline in PVRI at Week 12: −46.0 ± 35.1%
[7]; 52-week period
  AE related to treprostinil: cough: 47.1%
  AE related to treprostinil: headache: 58.8%
  AE related to treprostinil: hot flush: 23.5%
  AE related to treprostinil: throat irritation: 29.4%
[7]; all AEs, 52-week period
  Intensity of AEs: mild‐moderate intensity
[7]; four times daily in Japanese patients with PAH
  Tolerability: well tolerated
[7]; over 52 weeks, n = 17
  AE related to treprostinil: Blood pressure decreased: 2 (11.8) n (%)
  AE related to treprostinil: Diarrhoea: 2 (11.8) n (%)
  AE related to treprostinil: Dizziness: 2 (11.8) n (%)
  AE related to treprostinil: Head discomfort: 3 (17.6) n (%)
  AE related to treprostinil: Hot flush: 4 (23.5) n (%)
  AE related to treprostinil: Nausea: 3 (17.6) n (%)
  AE related to treprostinil: Oropharyngeal discomfort: 3 (17.6) n (%)
  AE related to treprostinil: Oropharyngeal pain: 2 (11.8) n (%)
  AE related to treprostinil: Pyrexia: 2 (11.8) n (%)
  AE related to treprostinil: cough: 8 (47.1) n (%)
  AE related to treprostinil: headache: 10 (58.8) n (%)
  AE related to treprostinil: throat irritation: 5 (29.4) n (%)
  Deaths: no deaths
[7]; [18]
  Deaths: 0 n (%)
  Total patients with at least one AE: 17 n (%) and 17 (100.0) n (%)
  Total patients with at least one AE related to treprostinil: 17 n (%) and 17 (100.0) n (%)
[8]; Week 12
  WHO functional class improved: four
[8]; Week 12 (n = 17)
  WHO functional class I: 1 (5.9) n (%)
  WHO functional class II: 13 (76.5) n (%)
  WHO functional class III: 3 (17.6) n (%)
[8]; Week 52 (n = 16)
  WHO functional class I: 2 (12.5) n (%)
  WHO functional class II: 12 (75.0) n (%)
  WHO functional class III: 2 (12.5) n (%)
[8]; baseline to Week 12 (n = 17)
  WHO functional class shift II -> I: 1 (5.9) n (%)
  WHO functional class shift II -> II: 10 (58.8) n (%)
  WHO functional class shift III -> II: 3 (17.6) n (%)
  WHO functional class shift III -> III: 3 (17.6) n (%)
[8]; baseline to Week 52 (n = 16)
  WHO functional class shift II -> I: 2 (12.5) n (%)
  WHO functional class shift II -> II: 9 (56.3) n (%)
  WHO functional class shift III -> II: 3 (18.8) n (%)
  WHO functional class shift III -> III: 2 (12.5) n (%)
[8]; throughout the 52 weeks
  Deterioration of WHO functional class: no patient
[9]; Week 6
  Mean change from baseline in NT-proBNP level: -34.6 ± 100.0 pg/mL
[9]; Week 12
  Mean change from baseline in NT-proBNP level: -35.5 ± 165.5 pg/mL
[9]; Week 52
  Mean change from baseline in NT-proBNP level: -77.1 ± 194.1 pg/mL
[10]; Week 12
  Mean change from baseline in MLWHF global score: −6.6 ± 12.1
[10]; Week 52
  Mean change from baseline in MLWHF global score: −5.8 ± 13.4
[11]; [19]
  MRT: 55.8 ± 10.2 min
  Vd/F: 76.7 ± 52.2 L
  k el: 0.000272 s⁻¹
[11]; nine breaths (54 μg) four times daily
  Time detectable in the plasma after inhalation: approximately 4 h
[12]; long-term treatment period, patients who had been receiving an ERA
  Add-on therapy with a PDE5 inhibitor/sGC stimulator: two patients
[12]; main treatment period (12 weeks)
  Needed additional PAH-specific therapy: no patient
[12]; throughout the 52 weeks
  Death, transplantation, or hospitalization due to worsening PAH: no patient
